Rows were chosen to be rich in hits. Some 3.8% of all compounds tested hit in one or more screens of this group.
hERG rescue: hERG rescue from dofetilide block, primary screen, cell-based, CHO-hERG, FluxOR thallium flux, dofetilide IC70 | 0.51% of 310,000 active | dofetilide IC70 present | activation (rescue from dofetilide block), less the hit threshold, % at 10 µM;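 active = activation above the mean of controls blocked by dofetilide plus 5 SD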;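 also: thallium influx through hERG after potassium depolarization seen as dye fluorescence rise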
Kir21 inh: inhibitors of mouse Kir2.1 inward-rectifier potassium channel | Inward rectifier potassium channel 2 (Mus musculus), P35561 | HEK293-Kir2.1, FluxOR thallium flux fluorescence; active compounds read low | B-score at 10 µM | 0.85% of 310,000 active | AID 1672, 2009;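 active = fluorescence ratio B-score at or below minus 3 SD of library scores, with starting-brightness B-score within 2 SD, cut at about -4.2 in these data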;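 also: channel flux triggered by added potassium and thallium sulfate stimulus; B-score of peak minus minimum fluorescence over baseline after thallium stimulus; more negative B-score means stronger Kir2.1 block with less thallium influx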
KCNQ1 pot: potentiators or activators of KCNQ1 channel, primary screen, cell-based, thallium flux, high-throughput; AID 2648, 2010; CHO-K1 KCNQ1, thallium flux FluxOR fluorescence; active compounds read high; Potassium voltage-gated channel subfamily KQT member 1 (Homo sapiens), P51787; B-score at 10 µM; 0.35% of 310,000 active;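 active = fluorescence ratio B-score, a plate-corrected score, at least three library SD, with initial intensity B-score within 5 SD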
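assay system = CHO-K1 cells stably expressing KCNQ1 | medium = assay buffer, equal DMSO in all wells | timing = 37 °C overnight plating, 90-min dark dye load, 20-min compound pretreatment | measured by = kinetic FluxOR thallium fluorescence, 10-s 1-Hz baseline, 110-s post-stimulus read | measure = fluorescence change relative to baseline, converted to B score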
KCNQ1 block: inhibitors of human KCNQ1 channel, primary screen, cell-based, thallium flux, high-throughput; 1.3% of 310,000 active; CHO-K1 KCNQ1, FluxOR thallium flux fluorescence; active compounds read high; B-score at 10 µM; AID 2642, 2010; Potassium voltage-gated channel subfamily KQT member 1 (Homo sapiens), P51787;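 active = compounds whose thallium flux B-score, printed positive for inhibition, exceeds three library SD while starting fluorescence stays within three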;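 also: channel opened by potassium depolarization with thallium stimulus after 20 min compound exposure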
KCNK9 inh: KCNK9 potassium channel inhibitors, primary screen, HEK293 cells, thallium flux | Potassium channel subfamily K member 9 (Homo sapiens), Q9NPC2 | FluxOR thallium flux fluorescence; active compounds read low | B-score at 10 µM | 1.2% of 310,000 active | AID 488922, 2010;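 active = ratio B-score over 3 SD below the library mean, with starting fluorescence within 5 SD of its mean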;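 also: negative B-score means less thallium flux so channel inhibition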
Target sequence (Q9NPC2 whole entry, looked up): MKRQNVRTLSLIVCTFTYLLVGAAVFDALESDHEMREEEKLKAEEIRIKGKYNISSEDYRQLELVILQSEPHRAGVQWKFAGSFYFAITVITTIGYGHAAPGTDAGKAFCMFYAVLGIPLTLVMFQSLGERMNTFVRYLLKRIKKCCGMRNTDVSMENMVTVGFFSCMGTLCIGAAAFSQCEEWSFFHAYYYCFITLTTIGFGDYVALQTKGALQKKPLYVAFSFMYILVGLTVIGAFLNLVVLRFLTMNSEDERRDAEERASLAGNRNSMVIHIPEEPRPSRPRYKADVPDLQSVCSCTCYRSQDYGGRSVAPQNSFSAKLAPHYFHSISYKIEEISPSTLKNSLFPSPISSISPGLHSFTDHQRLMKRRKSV
KCNK3 inh: human KCNK3 channel inhibitors, primary screen, CHO cells, FluxOR thallium flux, B-score | Potassium channel subfamily K member 3 (Homo sapiens), O14649 | FluxOR fluorescence; active compounds read low | B-score at 10 µM | 0.84% of 340,000 active | AID 602410, 2012;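 active = B-score under library mean minus 4 SD, starting fluorescence ratio at most library mean plus 5 SD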;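 also: more negative B-score means stronger inhibition of thallium flux through KCNK3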
Target sequence (O14649 whole entry, looked up): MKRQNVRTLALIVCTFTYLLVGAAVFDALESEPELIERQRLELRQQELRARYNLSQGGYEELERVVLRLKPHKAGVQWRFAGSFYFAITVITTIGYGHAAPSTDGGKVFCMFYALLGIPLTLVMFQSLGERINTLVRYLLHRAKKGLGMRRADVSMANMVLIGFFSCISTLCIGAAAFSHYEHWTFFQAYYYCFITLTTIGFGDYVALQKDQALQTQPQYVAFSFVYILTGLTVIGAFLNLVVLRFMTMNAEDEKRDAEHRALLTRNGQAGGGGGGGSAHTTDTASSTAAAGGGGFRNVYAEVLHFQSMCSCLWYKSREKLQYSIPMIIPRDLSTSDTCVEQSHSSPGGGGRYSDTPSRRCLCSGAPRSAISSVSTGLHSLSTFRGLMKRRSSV
KCNK9 block conf: KCNK9 potassium channel inhibitors, confirmation, HEK293 cells, thallium flux, duplicate; inhibition, % at 10 µM; shares compounds with KCNK9 inh; 43% of 4,900 active; FluxOR thallium flux fluorescence;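 active = thallium signal inhibited by more than 5 SD of the compound-free buffer control wells, on both duplicate plates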
Kir2-1 spec: mouse Kir2.1 channel inhibition, confirmation, selectivity assay for KCNK9 modulator project, cell-based, HEK293, thallium flux. inhibition, % at 10 µM. shares compounds with KCNK9 inh. Kir2.1 cells, FluxOR thallium flux fluorescence. 4% of 4,900 active;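 active = thallium signal drop more than 5 SD beyond the mean of the no-compound control wells, seen in both duplicate plates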;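 also: signal is fluorescence rise after thallium addition divided by baseline fluorescence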
HEK293 Tl ctr: thallium flux in non-induced HEK293 cells, confirmation, counter-screen for KCNK9 inhibitor project, cell-based, second counter screen, non-induced KCNK9-HEK293. shares compounds with KCNK9 inh. FluxOR thallium flux. inhibition, % at 10 µM. 40% of 4,900 active;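 active = thallium signal drop beyond 5 SD of the untreated control mean, on both duplicate plates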
Each line names hits and unclear results; the compound was inactive in the other large screens (follow-up assays come after a bar, where shown).

C/C(CCC(C)C)=N\NS(=O)(=O)c1ccc(C)c([N+](=O)[O-])c1	KCNK9 inh -8.9 | KCNK9 block conf 64% | Kir2-1 spec inactive | HEK293 Tl ctr 41%
N#Cc1c(Sc2ncc(C(F)(F)F)cc2Cl)nsc1C/C=N\OCc1ccccc1Br	none | KCNK9 block conf inactive | Kir2-1 spec inactive | HEK293 Tl ctr inactive
COC(=O)c1sc(-c2ccc(C(C)(C)C)cc2)cc1NC(=O)CSCC(=O)O	none | KCNK9 block conf inactive | Kir2-1 spec inactive | HEK293 Tl ctr inactive
O=C(N/N=C/c1ccc(Cl)cc1)c1cc(-c2cccnc2)nc2ccccc12	none
O=S(=O)(Nc1cc(Cl)ccc1N1CCCCC1)c1cccs1	KCNK9 inh -15 | KCNK9 block conf 65% | Kir2-1 spec inactive | HEK293 Tl ctr inactive
COC(C/C=C\[C@H](O)[C@H](C)OCc1ccccc1)OC	none
Cc1ccc2c(c1)CCCN2C(=O)CSc1ccccc1	none | KCNK9 block conf inactive | Kir2-1 spec inactive | HEK293 Tl ctr inactive
CCOC(CCn1c(SCc2cccc([N+](=O)[O-])c2)nc2ccccc2c1=O)OCC	KCNK9 inh -15 | KCNK9 block conf 68% | Kir2-1 spec inactive | HEK293 Tl ctr 45%
COc1ccc([N+](=O)[O-])cc1NC(=O)C1CCCN1S(=O)(=O)c1cccs1 (stereo not given)	none
CCOc1ccc(OCc2ccc(C(=O)N3CCCC(C)C3)cc2)cc1 (stereo not given)	none | KCNK9 block conf inactive | Kir2-1 spec inactive | HEK293 Tl ctr inactive
O=c1cc2c(c(-c3ccccc3)n1Cc1ccccc1)[C@H](CCO)NC2	none (no result: hERG rescue, Kir21 inh, KCNQ1 pot, KCNQ1 block, KCNK9 inh)
Cc1cccc2c(C(=O)O)cc(-c3cccnc3)nc12	none
CC(C(=O)N1CCCc2ccccc21)N1CCN(S(=O)(=O)c2ccccc2F)CC1 (stereo not given)	none | KCNK9 block conf inactive | Kir2-1 spec inactive | HEK293 Tl ctr inactive
COCc1ccc(C(=O)N2CCCC(Nc3ccc4c(c3)OCCO4)C2)o1 (stereo not given)	none | KCNK9 block conf inactive | Kir2-1 spec inactive | HEK293 Tl ctr inactive
Cc1cccc(N2CCN(CC(=O)NCc3ccc(Cl)cc3)CC2)c1C	none | KCNK9 block conf inactive | Kir2-1 spec inactive | HEK293 Tl ctr inactive
Cc1nn(-c2ccccc2)c(Cl)c1/C=N/Nc1nc2ccccc2n1C	none | KCNK9 block conf inactive | Kir2-1 spec inactive | HEK293 Tl ctr inactive
Cc1ccc(C(C)C)c(OCc2nn(CC(=O)c3ccc(OC(F)F)cc3)c3[n+]2CCCCC3)c1	KCNQ1 block 9, KCNK9 inh -8.38 | KCNK9 block conf 51.0% | Kir2-1 spec inactive | HEK293 Tl ctr inactive
CCCCOc1ccc(/C=N/NC(=O)c2csc(C)c2C)cc1	none | KCNK9 block conf inactive | Kir2-1 spec inactive | HEK293 Tl ctr inactive
CN1C[C@@H]2[C@@H]3C(=O)N(Cc4ccccc4)C(=O)[C@@H]3[C@](C)(C1=O)N2C(=O)c1ccccc1	none (no result: hERG rescue, Kir21 inh, KCNQ1 pot, KCNQ1 block, KCNK9 inh)
CCN(CC)c1ccc(/C=N/Nc2cccc(C)c2)c(O)c1	none | KCNK9 block conf inactive | Kir2-1 spec inactive | HEK293 Tl ctr inactive
Nc1c(C(=O)c2ccccc2)oc2ccccc12	none
CN(C)S(=O)(=O)c1ccc(N2CCCC2)c(C(=O)Nc2ccccc2)c1	none
Cc1nc(C)c(C(=O)N2CCCC(C(=O)c3ccc(Cl)cc3C)C2)s1 (stereo not given)	none
O=[N+]([O-])c1ccc(Sc2ncccn2)c([N+](=O)[O-])c1	none
Cc1c(CCC(=O)O)c(=O)oc2cc3oc4c(c3cc12)CCCC4	none | KCNK9 block conf inactive | Kir2-1 spec inactive | HEK293 Tl ctr inactive
COc1cccc(C(=O)C2CCCN(Cc3cccc(-n4cccn4)c3)C2)c1 (stereo not given)	none | KCNK9 block conf inactive | Kir2-1 spec inactive | HEK293 Tl ctr inactive
O=C(CSc1ncc(C(F)(F)F)cc1Cl)N1CCN(S(=O)(=O)c2ccc(Cl)cc2)CC1	none | KCNK9 block conf inactive | Kir2-1 spec inactive | HEK293 Tl ctr inactive
CC(NC(=O)C(=O)NN=C1CCCCCCCCCCC1)c1ccccc1 (stereo not given)	none
O=C(O)c1ccc(COc2ccccc2Cl)cc1	none
COc1cccc(C(=O)/C=C/c2ccc(N3CCCCC3)c([N+](=O)[O-])c2)c1	KCNK9 inh -8.3 | KCNK9 block conf 36% | Kir2-1 spec inactive | HEK293 Tl ctr 35%
O=C(CSc1ccc(S(=O)(=O)N2CCCCC2)cn1)Nc1ccccc1Br	none (no result: hERG rescue, Kir21 inh, KCNQ1 pot, KCNQ1 block, KCNK9 inh)
COc1ccc(N2C(=O)CSC23C(=O)N2c4c(cccc43)C(C)=CC2(C)C)cc1 (stereo not given)	KCNK9 inh -8.65 | KCNK9 block conf inactive | Kir2-1 spec inactive | HEK293 Tl ctr 46.0%
O=C(O)CCSc1nnc(SCC(=O)NC2CCS(=O)(=O)C2)s1 (stereo not given)	none (no result: hERG rescue, Kir21 inh, KCNQ1 pot, KCNQ1 block, KCNK9 inh)
COc1cc2cc(C(c3nnnn3C3CCCC3)N3CCc4ccccc43)c(=O)[nH]c2cc1OC (stereo not given)	none
CC(C)=CCc1c(-c2ccc(O)cc2O)oc2c3c(cc(O)c2c1=O)OC(C)(C)C=C3	none (no result: KCNK3 inh) | KCNK9 block conf inactive | Kir2-1 spec inactive | HEK293 Tl ctr inactive
CCCNCc1cc(OC)c(OCCC)cc1Cl	none
COc1ccc(N2CCN(C(=O)NCc3cccc(OC)c3)CC2)cc1	none
Cc1cc(CNC(=O)C2CCC(=O)N(Cc3ccccc3F)C2)nn1C (stereo not given)	none
CC(C)(C)c1ccc(CN(Cc2ccco2)Cc2nnnn2C2CCCC2)cc1	KCNQ1 block 6, KCNK9 inh -14 | KCNK9 block conf 62% | Kir2-1 spec inactive | HEK293 Tl ctr 49%
COc1ccc(NC(=O)C23CC4CC(C2)CC(c2ccccc2)(C4)C3)c(OC)c1	none | KCNK9 block conf inactive | Kir2-1 spec inactive | HEK293 Tl ctr inactive
CC(C)(C)OC(=O)NCCc1nnc(SCC(N)=O)o1	none
O=C(Nc1ccccc1Cl)c1cc2ccccc2o/c1=N\O	none
CCOC(=O)C1CCCN(C(=O)c2ccc(Cl)c(S(=O)(=O)N3CCCCC3)c2)C1 (stereo not given)	none | KCNK9 block conf inactive | Kir2-1 spec inactive | HEK293 Tl ctr inactive
COc1ccc(CCN(C)Cc2cccc3ccccc23)cc1OC	none

From PubChem BioAssay
